Most compounds without a hit are left out; they make up all but 8.2% or so of the library.
SF1 activator: SF-1 (human) activation | CHO-K1 Gal4-SF-1 LBD luciferase reporter; % increase over DMSO SF-1-specific signal | AID 522 | Q13285 | activation, % at 10 µM | 65,000 tested, 1.9% active;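 active means activation above the mean activation of all tested compounds plus 3 SD, cut at about 50% in these data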
Target sequence (Q13285 whole entry, looked up, the tested form may be a part): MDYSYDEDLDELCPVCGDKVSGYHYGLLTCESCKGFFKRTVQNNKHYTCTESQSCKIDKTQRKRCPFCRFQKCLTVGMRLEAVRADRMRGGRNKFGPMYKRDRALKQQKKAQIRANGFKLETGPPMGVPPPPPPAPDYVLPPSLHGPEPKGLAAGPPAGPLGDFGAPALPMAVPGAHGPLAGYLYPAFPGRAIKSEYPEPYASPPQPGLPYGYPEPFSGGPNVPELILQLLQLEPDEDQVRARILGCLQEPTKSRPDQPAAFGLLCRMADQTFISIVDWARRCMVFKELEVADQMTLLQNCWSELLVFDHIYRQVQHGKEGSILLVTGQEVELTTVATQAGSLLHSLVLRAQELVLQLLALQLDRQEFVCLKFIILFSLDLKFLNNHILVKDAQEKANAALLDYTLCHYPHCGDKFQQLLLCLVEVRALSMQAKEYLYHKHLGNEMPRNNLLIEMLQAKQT
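System: CHO-K1 cells with Gal4–hSF-1 LBD chimera plus Gal4-driven luciferase; quantity: 4,000 CHO-K1 cells per well; compound: one dose, 10 µM compound, 1% DMSO; times: 20 h compound treatment, 37 °C; measured by: SteadyLite luciferase luminescence; read-out: percent activation versus DMSO; benchmarks: DMSO and mock-transfected background; replicates: one test per compound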
RORA act: RORA (human) activation. P35398. CHO-K1 Gal4-RORA LBD luciferase reporter, luminescence; percent increase over mock-subtracted basal signal. activation, % at 10 µM. 65,000 tested, 1.5% active. AID 560;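 active means activation above the mean of all tested compounds plus 3 SD, cut at about 49% in these data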;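 further: 0% = DMSO-treated RORA cells and 100% = added signal equal to DMSO minus mock-transfected cells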
HePTP inhibitor: inhibitors of human HePTP phosphatase; 110,000 tested, 0.64% active; AID 521; inhibition, % at 20 µM; P35236; recombinant HePTP phosphatase activity, OD absorbance; in the data active means inhibition above about 50%;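 further: plate controls were vehicle for no effect and reference inhibitor for full effect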
D1 allo mod: allosteric modulators of human D1 dopamine receptor. HEK293 D1, CRE-luciferase, dopamine EC30 potentiation; actives deviate in either direction. B-score at 10 µM. 58,000 tested, 5.9% active. AID 641;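 active means luminescence count or its row- and column-corrected plate score outside the 99.7% band of the plate's sample wells, on either side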
M1 antag: M1 muscarinic receptor (rat) antagonism; CHO-M1 cells, Fluo-4 calcium, ACh EC80 antagonist mode; active compounds read low; B-score at 10 µM; 64,000 tested, 3.4% active; AID 628; P08482;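 active means calcium fluorescence response, raw or row-and-column corrected B-score, differing from the plate sample mean either way at a set confidence level, mostly lower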
M1 agonist: activates the M1 muscarinic receptor; CHO-M1 cells, Fluo-4 calcium fluorescence, agonist mode; active compounds read high; B-score at 10 µM; 64,000 tested, 3% active; AID 626;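 active means fluorescence rise, raw or as B-score row- and column-corrected plate score, outside the 99.7% band of its plate's samples, either direction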
Numbers without * were called inactive; . = no result given.

SMILES	SF1 activator	RORA act	HePTP inhibitor	D1 allo mod	M1 antag	M1 agonist
O=C(N/N=C\c1ccc([N+](=O)[O-])o1)c1nc(-c2ccccc2)cc(-c2ccccc2)n1	.	.	51*	.	.	.
CCOC(=O)N1CCN(S(=O)(=O)c2ccc(C(=O)Nc3sc4c(c3C#N)CCC4)cc2)CC1	74*	-3	0	0.5	0.054	-0.51
CC1(C)CC(=O)C(C(c2cccnc2)C2C(=O)CC(C)(C)CC2=O)C(=O)C1	-34	-5	12	-5.5*	1.1	-0.27
CC1(C)Cc2c(sc(NC(=O)c3ccc(Br)o3)c2C#N)CO1	62*	9	3	-2.1	0.5	0.25
CCCCCCNC(=O)C(C(=O)OCC)C1CCCCC1 (stereo not given)	9	-4	-11	-0.2	-0.98	0.21
COc1ccc(/C=N\n2nnc3ccccc32)cc1	-70	-74	-1	-3.9*	-0.0036	0.012
Cc1ccc(NC(=O)N(C2=NCC(C)S2)c2ccccc2)cc1 (stereo not given)	22	38	.	0.78	-0.0055	0.0002
COc1ccc(NC(=O)Nc2cc(C)ccc2OC(F)F)c(OC)c1	-5	-8	-1	-0.5	2*	1.4
CC(NC(=O)CSc1nc2ccccc2c(=O)[nH]1)c1ccccc1 (stereo not given)	-10	-29	9	0.33	0.62	-0.19
Cc1ccc(C)c(NC(=O)CN(c2ccc(Br)cc2)S(C)(=O)=O)c1	.	.	-10	.	.	.
CCCCCn1c(=NC(C)=O)c(C#N)cc2c(=O)n3cccc(C)c3nc21	-8	-14	2	0.81	0.039	5.3*
O=C(Nc1nccs1)c1ccc(COc2ccc(Cl)cc2)o1	29	5	14	-0.49	-0.33	-0.0079
CCOc1ccc(/C=C\C(C)=N\O)cc1	6	72*	-5	-0.53	1.4	0.017
Cc1nc2cc(N3CCN(C)CC3)c(NC(=O)Cc3ccccc3)cc2c(=O)n1Cc1ccccc1	-26	-20	11	-2.4*	0.18	0.038
CCCCc1nc(N)c(C#N)c(-c2cccc(Br)c2)c1CCC	.	.	-6	.	.	.
Cc1cc(N2CCN(C(=O)c3ccco3)CC2)n2nc(-c3cccc(F)c3)cc2n1	-13	-17	7	-0.13	-0.8	2.9*
C=CCn1c(-c2ccc(N)cc2)nc2ccccc21	57*	38	1	-1.5	-1.6	1
CCOc1ccc2nc(NC(=O)Nc3cccs3)sc2c1	31	8	0	-3.8*	-0.021	-5e-05
CCc1ccc(NC(=O)c2noc3c2CCCCC3)cc1	67*	67*	7	0.14	-1.4	0.54
COc1cccc(NC(=O)c2ccc(CN3CCOCC3)cc2)c1	24	-1	-4	-1.4	0.68	-1
CCC(=O)N(Cc1cccs1)C1CCOC(C)(C)C1 (stereo not given)	-6	-6	6	.	-0.68	-0.085
COc1cccc(C2C(C(=O)/C=C/c3ccccc3)=C(O)C(=O)N2CCCCCC(=O)O)c1 (stereo not given)	.	.	5	.	.	.
Cc1nn(-c2ccc(F)cc2F)c2c1-c1nc(N3CCCC3)ncc1CC2	0	-18	10	-5.9*	-0.22	0.71
Nc1nc(CSc2ncn(-c3ccccc3)n2)cs1	59*	44	6	-0.18	-0.19	-0.36
Cc1ccc2nc3c(cc(C#N)c(=O)n3CC3CCCO3)c(=O)n2c1 (stereo not given)	2	-9	10	-3.6*	0.049	-1.1
SMILES	SF1 activator	RORA act	HePTP inhibitor	D1 allo mod	M1 antag	M1 agonist
O=C(NCCO)C1(c2ccccc2)CCCC1	2	-3	-4	.	0.31	0.32
COc1ccccc1-n1cnnc1SC1CCOC1=O (stereo not given)	12	-9	1	0.89	2.8*	0.55
CCOC(=O)C1C(=O)Nc2nc(C)nn2C1c1ccccc1 (stereo not given)	-2	-4	5	-0.21	-0.021	0.33
Cc1cc(C)cc(-n2nnc(C(=O)NCc3ccccc3)c2N)c1	32	5	3	0.019	0.048	2
O=C(c1ccc(Cl)c([N+](=O)[O-])c1)N1CCN(c2ccc([N+](=O)[O-])cc2)CC1	.	.	2	.	.	.
COC(=O)c1ccc2c(=O)n3c(nc2c1)SCC(c1ccccc1)=N3	-1	-2	6	-0.26	0.019	-1.5
O=C(c1ccc2c(c1)c(=O)oc1ccccc12)N1CCCCC1	42	50*	2	1.1	0.47	-0.71
CN(C)c1ccc(NC(=O)c2ccc(COc3cccc(Cl)c3)o2)cc1	42	73*	7	-0.25	0.96	0
Cc1cc(N2CCN(C(=O)c3ccco3)CC2)nc(-c2ccccc2)n1	-3	13	7	-3.7*	.	.
CC1(C)CC(=O)c2sc(N3CCCCC3)nc2C1	13	36	5	0.96	.	.
CN1CCN(S(=O)(=O)c2ccc(NC(=O)c3ccc(F)cc3)cc2)CC1	6	-14	-3	-1.4	3.5*	0.2
O=C(COc1ccc(F)cc1Br)N1CCc2ccccc21	51*	30	12	-0.83	0.62	2.2
CSc1nnc(-c2ccco2)n1-c1ccccc1	-14	-22	6	.	0.79	0.022
COc1cc(NC(=O)c2cnn3c(C(F)(F)F)cc(-c4ccco4)nc23)c(OC)cc1Cl	.	.	-8	.	.	.
CCOc1cc(/C=C2\N=C(c3ccccc3)OC2=O)ccc1OCc1c(C)no[n+]1[O-]	.	.	66*	.	.	.
CCOC(=O)c1sc(NC(=O)c2ccc(Cl)s2)cc1C	54*	78*	1	-0.92	0.07	0.59
O=C1NC(=O)N(c2ccc(Cl)cc2)C(=O)/C1=C\C=C\c1ccccc1[N+](=O)[O-]	.	.	5	.	.	.
Cc1csc(NC(=O)c2c(O)c3c(n(CC(C)C)c2=O)CCCC3)n1	-4	-8	10	0.51	-0.078	0.1
CCSc1nnc(NC(=O)c2cc3c(s2)CCCC3)s1	52*	46	5	-1.5	0.038	-1.2
COC(=O)[C@@H](NC(=O)Nc1ccccc1F)C(C)C	6	-13	0	-0.0087	1.6*	1.5
CCCCN(C)CCCNC(=O)c1cccc(N2CCCC2=O)c1	-5	-1	31	-5.8*	-0.98	-0.54
COc1ccccc1Nc1nc(N)nc(-c2cc3ccccc3o2)n1	13	39	-1	-1.5	0.26	0.11
O=C(CCCNS(=O)(=O)c1cccc2nsnc12)NCCc1ccccc1	-4	4	-7	-4*	0.0035	-1.2
CCNc1nc(Oc2ccc(C(=O)OC)cc2)nc(N(C)C)n1	-22	4	6	2.1	-0.022	-0.59
Cn1c(SCc2nnc3n2CCCCC3)nc2ccccc21	-1	-11	7	0.016	0.28	-0.00074
C=CCn1c(SCc2ccc(C(=O)NCCO)cc2)nc2sc3c(c2c1=O)CCCC3	.	.	2	.	.	.

Screening data: PubChem, several laboratories
